Assay results from ChEMBL document CHEMBL1909500, “Synthesis and in vitro anticancer activity of 6,7-methylenedioxy (or 5-hydroxy-6-methoxy)-2-(substituted selenophenyl)quinolin-4-one analogs” (Eur J Med Chem, 2011).

Assays:
HL-60 = experiment: Cytotoxicity against human HL60 cells after 48 hrs by MTT assay; type: functional, cell-based; settings: HL-60, 48 h
In short: (§1)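 H460 or HL-60 cells were exposed to vehicle or compound for 48 h. Growth was read by MTT reduction at 570 nm, and IC50 was calculated.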

NCI-H460 = experiment: Cytotoxicity against human H460 cells after 48 hrs by MTT assay; type: functional, cell-based; settings: NCI-H460, 48 h; in short: as §1
[1] = Cytotoxicity against human Hep3B cells after 48 hrs by MTT assay; type: functional, cell-based, Hep 3B2
In short: (§2)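 Hep 3B (hepatoma) or Detroit 551 (normal skin) cells, grown at 37 °C and 5% CO₂ in DMEM with 10% FBS, penicillin/streptomycin and 1% L-glutamine, were used in log phase. Cells were exposed to vehicle or compound for 48 h. Growth was read by MTT reduction at 570 nm, and IC50 was calculated.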

Detroit 551 [2] = experiment: Cytotoxicity against human Detroit 551 cells after 48 hrs by MTT assay; type: cell-based; settings: Detroit 551, 48 h; in short: as §2
Detroit 551 [3] = experiment: Selectivity ratio of IC50 for human Detroit 551 cells to IC50 for human H460 cells
Detroit 551 [4] = experiment: Selectivity ratio of IC50 for human Detroit 551 cells to IC50 for human Hep3B cells

In the case of `COc1ccc2[nH]c(-c3cc[se]c3)cc(=O)c2c1`, the IC50 (HL-60) is reported as 0.7 µM, the IC50 (NCI-H460) is reported as 2.3 µM and the IC50 [1] is reported as 3.7 µM. For the same compound, the IC50 (Detroit 551 [2]) was greater than 10 µM.
`O=c1cc(-c2ccc[se]2)[nH]c2cc3c(cc12)OCO3` showed an IC50 (HL-60) of 0.5 µM, an IC50 (NCI-H460) of 1 µM and an IC50 [1] of 0.8 µM. The “Ratio IC50” value (Detroit 551 [3]) was 50, the IC50 (Detroit 551 [2]) was 50 µM and the “Ratio IC50” value (Detroit 551 [4]) was 50.
In the case of `COc1ccc2[nH]c(-c3ccc[se]3)cc(=O)c2c1O`, the IC50 (HL-60) is reported as 1.1 µM, the IC50 (NCI-H460) is reported as 0.4 µM and the IC50 [1] is reported as 0.7 µM. The IC50 (Detroit 551 [2]) was 100 µM.
`Oc1cc(-c2ccco2)nc2cc3c(cc12)OCO3` showed an IC50 (HL-60) of 6.8 µM, an IC50 (NCI-H460) greater than 15 µM and an IC50 [1] greater than 15 µM. The IC50 (Detroit 551 [2]) was greater than 15 µM.
Work on `O=c1cc(-c2ccsc2)[nH]c2cc3c(cc12)OCO3` yielded an IC50 (HL-60) of 0.9 µM, an IC50 (NCI-H460) of 4.3 µM and an IC50 [1] of 2.2 µM. It also gave an IC50 (Detroit 551 [2]) greater than 25 µM.
For `COc1ccc2[nH]c(-c3ccc[se]3)cc(=O)c2c1`, the IC50 (HL-60) was 0.6 µM, the IC50 (NCI-H460) was 2.4 µM and the IC50 [1] was 3.2 µM. It also gave an IC50 (Detroit 551 [2]) greater than 10 µM.
With `COc1ccc2[nH]c(-c3cc[se]c3)cc(=O)c2c1O` the IC50 (HL-60) was 0.4 µM, the IC50 (NCI-H460) was 0.8 µM and the IC50 [1] was 0.3 µM. The IC50 (Detroit 551 [2]) was greater than 100 µM.
`Oc1cc(-c2cccs2)nc2cc3c(cc12)OCO3` showed an IC50 (HL-60) of 1 µM, an IC50 (NCI-H460) of 1 µM and an IC50 [1] of 0.7 µM. For the same compound, the IC50 (Detroit 551 [2]) was greater than 5 µM.
In the case of `O=c1cc(-c2cc[se]c2)[nH]c2cc3c(cc12)OCO3`, the IC50 (HL-60) is reported as 0.9 µM, the IC50 (NCI-H460) is reported as 1.4 µM and the IC50 [1] is reported as 0.8 µM. The IC50 (Detroit 551 [2]) was greater than 10 µM.
With `Cc1ccc(-c2cc(=O)c3cc4c(cc3[nH]2)OCO4)o1` the IC50 (HL-60) was 4.3 µM, the IC50 (NCI-H460) was 9.8 µM and the IC50 [1] was 10 µM. The IC50 (Detroit 551 [2]) was greater than 10 µM.
Compound `COc1ccc2[nH]c(-c3ccc(C)[se]3)cc(=O)c2c1` has an IC50 (HL-60) of 0.4 µM, an IC50 (NCI-H460) of 2 µM and an IC50 [1] of 3 µM. The IC50 (Detroit 551 [2]) was greater than 10 µM.
For `COc1ccc2[nH]c(-c3cc[se]c3)cc(=O)c2c1OC`, the IC50 (HL-60) was 1.7 µM, the IC50 (NCI-H460) was 100 µM and the IC50 [1] was 100 µM. It also gave an IC50 (Detroit 551 [2]) greater than 100 µM.
For `COc1ccc2[nH]c(-c3ccc[se]3)cc(=O)c2c1OC`, the IC50 (HL-60) was 7.7 µM, the IC50 (NCI-H460) was 91.5 µM and the IC50 [1] was greater than 100 µM. It also gave an IC50 (Detroit 551 [2]) greater than 100 µM.
Work on `COc1ccc2[nH]c(-c3ccc(C)[se]3)cc(=O)c2c1OC` yielded an IC50 (HL-60) of 3.1 µM, an IC50 (NCI-H460) greater than 50 µM and an IC50 [1] greater than 50 µM. It also gave an IC50 (Detroit 551 [2]) greater than 50 µM.
With `Cc1ccc(-c2cc(=O)c3cc4c(cc3[nH]2)OCO4)s1` the IC50 (HL-60) was 0.3 µM, the IC50 (NCI-H460) was 0.4 µM and the IC50 [1] was 0.7 µM. For the same compound, the IC50 (Detroit 551 [2]) was greater than 5 µM.
With `O=c1cc(-c2ccoc2)[nH]c2cc3c(cc12)OCO3` the IC50 (HL-60) was 3.4 µM, the IC50 (NCI-H460) was 15.8 µM and the IC50 [1] was 9.6 µM. For the same compound, the IC50 (Detroit 551 [2]) was greater than 25 µM.
`COc1ccc2[nH]c(-c3ccc(C)[se]3)cc(=O)c2c1O` showed an IC50 (HL-60) of 0.4 µM, an IC50 (NCI-H460) of 0.9 µM and an IC50 [1] of 0.8 µM. The IC50 (Detroit 551 [2]) was greater than 50 µM.
